In ChEMBL document CHEMBL2440012, “Design, synthesis and anticonvulsant properties of new N-Mannich bases derived from 3-phenylpyrrolidine-2,5-diones” (Bioorg Med Chem, 2013):
The source made the active and inactive calls. No cut-off for these calls is given here.

What follows are compounds tested on Mus musculus (assay: Anticonvulsant activity in ip dosed albino CF1 mouse assessed as protection against maximal electroshock-induced seizures in half or more animals measured after 0.5 hr). Conditions: read-out: MED.
Assay type: functional
Summary of the method: (§1)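 Male CF-1 mice given ip suspension in 0.5% methylcellulose/water at 30, 100 and 300 mg/kg; MES, scPTZ (pentylenetetrazole 85 mg/kg sc, CD97 dose for clonic seizures ≥5 s) and rotarod (inability to hold balance 1 min in each of three trials) assessed at 0.5 and 4 h; value is minimum dose active in half or more animals.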

SMILES	minimal effective dose [mg/kg]
O=C1CC(c2cccc(Cl)c2)C(=O)N1CN1CCN(C2CCCCC2)CC1 (racemic)	300
O=C1CC(c2ccc(Cl)cc2)C(=O)N1CN1CCOCC1 (racemic)	100
O=C1CC(c2cccc(Cl)c2)C(=O)N1CN1CCN(c2ccc(Cl)cc2)CC1 (racemic)	300
O=C1CC(c2cccc(Cl)c2)C(=O)N1CN1CCN(c2cccc(C(F)(F)F)c2)CC1 (racemic)	100

The compounds below were run on Mus musculus (assay: Anticonvulsant activity in albino CF1 mouse assessed as protection against subcutaneous pentylenetetrazole-induced convulsion at 300 mg/kg, ip measured after 0.5 hrs). Conditions: not given.
Assay type: functional, organism-based
Set-up: dose 300 mg/kg
Summary of the method: as §1

SMILES	Activity
O=C1CC(c2cccc(Cl)c2)C(=O)N1CN1CCN(C2CCCCC2)CC1 (racemic)	inactive
O=C1CC(c2ccc(Cl)cc2)C(=O)N1CN1CCN(C2CCCCC2)CC1 (racemic)	inactive
O=C1CC(c2ccc(Cl)cc2)C(=O)N1CN1CCOCC1 (racemic)	inactive
O=C1CC(c2ccccc2Cl)C(=O)N1CN1CCN(c2ccc(Cl)cc2)CC1 (racemic)	inactive
O=C1CC(c2ccccc2Cl)C(=O)N1CN1CCN(c2cccc(C(F)(F)F)c2)CC1 (racemic)	inactive
O=C1CC(c2cccc(Cl)c2)C(=O)N1CN1CCN(c2ccccc2F)CC1 (racemic)	inactive
O=C1CC(c2cccc(Cl)c2)C(=O)N1CN1CCN(c2ccc(Cl)cc2)CC1 (racemic)	inactive
O=C1CC(c2cccc(Cl)c2)C(=O)N1CN1CCN(c2cccc(C(F)(F)F)c2)CC1 (racemic)	inactive
Cc1cccc(N2CCN(CN3C(=O)CC(c4cccc(Cl)c4)C3=O)CC2)c1 (racemic)	inactive
O=C1CC(c2ccc(Cl)cc2)C(=O)N1CN1CCN(c2cccc(Cl)c2)CC1 (racemic)	inactive
O=C1CC(c2ccc(Cl)cc2)C(=O)N1CN1CCN(c2cccc(C(F)(F)F)c2)CC1 (racemic)	inactive
O=C1CC(c2ccccc2Cl)C(=O)N1CN1CCN(C2CCCCC2)CC1 (racemic)	inactive
O=C1CC(c2ccccc2Cl)C(=O)N1CN1CCN(c2cccc(Cl)c2)CC1 (racemic)	inactive

These compounds were tested on Mus musculus (assay: Anticonvulsant activity in albino CF1 mouse assessed as protection against maximal electroshock-induced seizures at 300 mg/kg, ip measured after 0.5 hr). Conditions: not given.
Assay type: functional, organism-based
Set-up: dose 300 mg/kg
Summary of the method: as §1

SMILES	Activity
O=C1CC(c2ccc(Cl)cc2)C(=O)N1CN1CCN(C2CCCCC2)CC1 (racemic)	inactive
O=C1CC(c2ccccc2Cl)C(=O)N1CN1CCN(c2ccc(Cl)cc2)CC1 (racemic)	inactive
O=C1CC(c2ccccc2Cl)C(=O)N1CN1CCN(c2cccc(C(F)(F)F)c2)CC1 (racemic)	inactive
O=C1CC(c2cccc(Cl)c2)C(=O)N1CN1CCN(c2ccccc2F)CC1 (racemic)	inactive
Cc1cccc(N2CCN(CN3C(=O)CC(c4cccc(Cl)c4)C3=O)CC2)c1 (racemic)	inactive
O=C1CC(c2ccc(Cl)cc2)C(=O)N1CN1CCN(c2cccc(Cl)c2)CC1 (racemic)	inactive
O=C1CC(c2ccc(Cl)cc2)C(=O)N1CN1CCN(c2cccc(C(F)(F)F)c2)CC1 (racemic)	inactive
O=C1CC(c2ccccc2Cl)C(=O)N1CN1CCN(C2CCCCC2)CC1 (racemic)	inactive
O=C1CC(c2ccccc2Cl)C(=O)N1CN1CCN(c2cccc(Cl)c2)CC1 (racemic)	inactive

These compounds were tested on Mus musculus (assay: Neurotoxicity in albino CF1 mouse assessed as minimum motor impairment at 300 mg/kg, ip measured after 0.5 hr by rotorod test). Conditions: in vivo.
Assay type: toxicity, organism-based
Set-up: dose 300 mg/kg, route intraperitoneal
Summary of the method: as §1

SMILES	Activity
O=C1CC(c2cccc(Cl)c2)C(=O)N1CN1CCN(C2CCCCC2)CC1 (racemic)	Non-toxic
O=C1CC(c2ccc(Cl)cc2)C(=O)N1CN1CCN(C2CCCCC2)CC1 (racemic)	Non-toxic
O=C1CC(c2ccc(Cl)cc2)C(=O)N1CN1CCOCC1 (racemic)	Non-toxic
O=C1CC(c2ccccc2Cl)C(=O)N1CN1CCN(c2ccc(Cl)cc2)CC1 (racemic)	Non-toxic
O=C1CC(c2ccccc2Cl)C(=O)N1CN1CCN(c2cccc(C(F)(F)F)c2)CC1 (racemic)	Non-toxic
O=C1CC(c2cccc(Cl)c2)C(=O)N1CN1CCN(c2ccc(Cl)cc2)CC1 (racemic)	Non-toxic
O=C1CC(c2ccccc2Cl)C(=O)N1CN1CCN(C2CCCCC2)CC1 (racemic)	Non-toxic

What follows are compounds tested on Mus musculus (assay: Neurotoxicity in ip dosed albino CF1 mouse assessed as minimum motor impairment in half or more animals measured after 0.5 hrs by rotorod test). Conditions: in vivo.
Assay type: toxicity, organism-based
Summary of the method: as §1

SMILES	MED [mg/kg]
O=C1CC(c2cccc(Cl)c2)C(=O)N1CN1CCN(c2ccccc2F)CC1 (racemic)	300
O=C1CC(c2cccc(Cl)c2)C(=O)N1CN1CCN(c2cccc(C(F)(F)F)c2)CC1 (racemic)	300
Cc1cccc(N2CCN(CN3C(=O)CC(c4cccc(Cl)c4)C3=O)CC2)c1 (racemic)	100
O=C1CC(c2ccc(Cl)cc2)C(=O)N1CN1CCN(c2cccc(Cl)c2)CC1 (racemic)	300
O=C1CC(c2ccc(Cl)cc2)C(=O)N1CN1CCN(c2cccc(C(F)(F)F)c2)CC1 (racemic)	300
O=C1CC(c2ccccc2Cl)C(=O)N1CN1CCN(c2cccc(Cl)c2)CC1 (racemic)	100

These compounds were tested on Mus musculus (assay: Neurotoxicity in albino CF1 mouse assessed as minimum motor impairment at 300 mg/kg, ip measured after 4 hrs by rotorod test). Conditions: in vivo.
Assay type: toxicity, organism-based
Set-up: dose 300 mg/kg, route intraperitoneal
Summary of the method: as §1

SMILES	Activity
O=C1CC(c2cccc(Cl)c2)C(=O)N1CN1CCN(C2CCCCC2)CC1 (racemic)	Non-toxic
O=C1CC(c2ccc(Cl)cc2)C(=O)N1CN1CCN(C2CCCCC2)CC1 (racemic)	Non-toxic
O=C1CC(c2ccc(Cl)cc2)C(=O)N1CN1CCOCC1 (racemic)	Non-toxic
O=C1CC(c2ccccc2Cl)C(=O)N1CN1CCN(c2ccc(Cl)cc2)CC1 (racemic)	Non-toxic
O=C1CC(c2ccccc2Cl)C(=O)N1CN1CCN(c2cccc(C(F)(F)F)c2)CC1 (racemic)	Non-toxic
O=C1CC(c2cccc(Cl)c2)C(=O)N1CN1CCN(c2ccccc2F)CC1 (racemic)	Non-toxic
O=C1CC(c2cccc(Cl)c2)C(=O)N1CN1CCN(c2ccc(Cl)cc2)CC1 (racemic)	Non-toxic
Cc1cccc(N2CCN(CN3C(=O)CC(c4cccc(Cl)c4)C3=O)CC2)c1 (racemic)	Non-toxic
O=C1CC(c2ccc(Cl)cc2)C(=O)N1CN1CCN(c2cccc(C(F)(F)F)c2)CC1 (racemic)	Non-toxic
O=C1CC(c2ccccc2Cl)C(=O)N1CN1CCN(C2CCCCC2)CC1 (racemic)	Non-toxic

Each compound was assayed on Mus musculus (assay: Anticonvulsant activity in albino CF1 mouse assessed as protection against subcutaneous pentylenetetrazole-induced convulsion at 300 mg/kg, ip measured after 4 hrs). Conditions: not given.
Assay type: functional, organism-based
Set-up: dose 300 mg/kg
Summary of the method: as §1

SMILES	Activity
O=C1CC(c2cccc(Cl)c2)C(=O)N1CN1CCN(C2CCCCC2)CC1 (racemic)	inactive
O=C1CC(c2ccc(Cl)cc2)C(=O)N1CN1CCN(C2CCCCC2)CC1 (racemic)	inactive
O=C1CC(c2ccc(Cl)cc2)C(=O)N1CN1CCOCC1 (racemic)	inactive
O=C1CC(c2ccccc2Cl)C(=O)N1CN1CCN(c2ccc(Cl)cc2)CC1 (racemic)	inactive
O=C1CC(c2ccccc2Cl)C(=O)N1CN1CCN(c2cccc(C(F)(F)F)c2)CC1 (racemic)	inactive
O=C1CC(c2cccc(Cl)c2)C(=O)N1CN1CCN(c2ccccc2F)CC1 (racemic)	inactive
O=C1CC(c2cccc(Cl)c2)C(=O)N1CN1CCN(c2ccc(Cl)cc2)CC1 (racemic)	inactive
O=C1CC(c2cccc(Cl)c2)C(=O)N1CN1CCN(c2cccc(C(F)(F)F)c2)CC1 (racemic)	inactive
Cc1cccc(N2CCN(CN3C(=O)CC(c4cccc(Cl)c4)C3=O)CC2)c1 (racemic)	inactive
O=C1CC(c2ccc(Cl)cc2)C(=O)N1CN1CCN(c2cccc(Cl)c2)CC1 (racemic)	inactive
O=C1CC(c2ccc(Cl)cc2)C(=O)N1CN1CCN(c2cccc(C(F)(F)F)c2)CC1 (racemic)	inactive
O=C1CC(c2ccccc2Cl)C(=O)N1CN1CCN(C2CCCCC2)CC1 (racemic)	inactive
O=C1CC(c2ccccc2Cl)C(=O)N1CN1CCN(c2cccc(Cl)c2)CC1 (racemic)	inactive

Each compound was assayed on Mus musculus (assay: Anticonvulsant activity in ip dosed albino CF1 mouse assessed as protection against maximal electroshock-induced seizures in half or more animals measured after 4 hrs). Conditions: read-out: MED.
Assay type: functional
Summary of the method: as §1

SMILES	minimal effective dose [mg/kg]
O=C1CC(c2cccc(Cl)c2)C(=O)N1CN1CCN(C2CCCCC2)CC1 (racemic)	300
O=C1CC(c2ccc(Cl)cc2)C(=O)N1CN1CCN(C2CCCCC2)CC1 (racemic)	100
O=C1CC(c2ccc(Cl)cc2)C(=O)N1CN1CCOCC1 (racemic)	300
O=C1CC(c2ccccc2Cl)C(=O)N1CN1CCN(c2ccc(Cl)cc2)CC1 (racemic)	300
O=C1CC(c2ccccc2Cl)C(=O)N1CN1CCN(c2cccc(C(F)(F)F)c2)CC1 (racemic)	100
O=C1CC(c2cccc(Cl)c2)C(=O)N1CN1CCN(c2ccccc2F)CC1 (racemic)	100
O=C1CC(c2cccc(Cl)c2)C(=O)N1CN1CCN(c2ccc(Cl)cc2)CC1 (racemic)	100
O=C1CC(c2cccc(Cl)c2)C(=O)N1CN1CCN(c2cccc(C(F)(F)F)c2)CC1 (racemic)	100
Cc1cccc(N2CCN(CN3C(=O)CC(c4cccc(Cl)c4)C3=O)CC2)c1 (racemic)	30
O=C1CC(c2ccc(Cl)cc2)C(=O)N1CN1CCN(c2cccc(Cl)c2)CC1 (racemic)	100
O=C1CC(c2ccc(Cl)cc2)C(=O)N1CN1CCN(c2cccc(C(F)(F)F)c2)CC1 (racemic)	100
O=C1CC(c2ccccc2Cl)C(=O)N1CN1CCN(C2CCCCC2)CC1 (racemic)	100
O=C1CC(c2ccccc2Cl)C(=O)N1CN1CCN(c2cccc(Cl)c2)CC1 (racemic)	100

The compounds below were run on Mus musculus (assay: Neurotoxicity in ip dosed albino CF1 mouse assessed as minimum motor impairment in half or more animals measured after 4 hrs by rotorod test). Conditions: in vivo.
Assay type: toxicity, organism-based
Summary of the method: as §1

SMILES	MED [mg/kg]
O=C1CC(c2cccc(Cl)c2)C(=O)N1CN1CCN(c2cccc(C(F)(F)F)c2)CC1 (racemic)	300
O=C1CC(c2ccc(Cl)cc2)C(=O)N1CN1CCN(c2cccc(Cl)c2)CC1 (racemic)	300
O=C1CC(c2ccccc2Cl)C(=O)N1CN1CCN(c2cccc(Cl)c2)CC1 (racemic)	300
